Converted amounts (≈) assume the structure as drawn.
What was measured:
[1] = target: Beta-lactamase (Escherichia coli K-12) (UniProt P00811); experiment: Hydrolysis rate by the beta-lactamase from Escherichia coli 6 relative to cephaloridine.
Method in brief: (§1)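 Cells were grown statically in nutrient phosphate broth for 16 h at 37 °C and disrupted ultrasonically. β-lactamase was partially purified on CM-Sephadex C-50. Substrate (100 μM final) was hydrolysed in 0.1 M potassium phosphate pH 7.0 at 30 °C, with the enzyme diluted in buffer containing 0.001% gelatin. Rate came from the slope of UV optical density decrease and was expressed relative to cephaloridine = 100.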

[2] = target: Beta-lactamase TEM (Escherichia coli) (UniProt P62593); experiment: Hydrolysis rate by the beta-lactamase from Escherichia coli W3110 RTEM relative to cephaloridine.
Method in brief: (§2)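 Constitutive producers were grown statically in nutrient phosphate broth at 37 °C for 16 h, then sonicated. Enzyme was partially purified on DEAE-Sephadex A-25 (phosphate gradient, 0.01 M pH 8.0 to 0.5 M pH 6.2). Assay conditions: 0.1 M potassium phosphate pH 7.0, 30 °C, 0.001% gelatin in enzyme diluent, 100 μM final substrate. Hydrolysis rate was taken from the slope of UV absorbance decrease, with cephaloridine set to 100.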

[3] = system: Beta-lactamase (Klebsiella sp.); experiment: Hydrolysis rate by the beta-lactamase from Klebsiella sp. 363 relative to cephaloridine (100)
[4] = system: Beta-lactamase (Proteus vulgaris); experiment: Hydrolysis rate by the beta-lactamase from Proteus vulgaris 31 relative to cephaloridine (100)
[5] = system: Beta-lactamase (Enterobacter cloacae); experiment: Hydrolysis rate by the beta-lactamase from Enterobacter cloacae 214 relative to cephaloridine (100)
[6] = target: T1, Beta-lactamase (Klebsiella oxytoca) (UniProt Q8RT60); experiment: Hydrolysis rate by beta-lactamase of Klebsiella sp. 363 relative to cephaloridine (100); method in brief: as §2
T1 sequence (whole entry): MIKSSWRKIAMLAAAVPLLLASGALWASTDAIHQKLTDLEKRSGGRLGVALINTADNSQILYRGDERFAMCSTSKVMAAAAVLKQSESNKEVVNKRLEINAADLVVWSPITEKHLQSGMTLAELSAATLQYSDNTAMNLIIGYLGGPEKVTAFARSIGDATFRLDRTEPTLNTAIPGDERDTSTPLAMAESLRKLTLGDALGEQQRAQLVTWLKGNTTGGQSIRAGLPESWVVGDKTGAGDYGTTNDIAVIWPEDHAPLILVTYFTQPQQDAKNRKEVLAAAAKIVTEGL

Escherichia coli [7] = experiment: Inhibitory concentration of compound was tested against gram negative Escherichia coli 73.; format: functional
Method in brief: (§3)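 MIC by agar dilution on sensitivity test agar with serial twofold antibiotic dilutions. The inoculum was an overnight tryptose broth culture diluted to about 10⁶ cells/mL. Plates were incubated at 37 °C for 18-20 h. MIC was the lowest concentration inhibiting visible growth.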

Escherichia coli [8] = experiment: Inhibitory concentration of compound was tested against gram negative Escherichia coli H organism.; format: functional; method in brief: as §3
Escherichia coli [9] = experiment: Inhibitory concentration of compound was tested against gram negative Escherichia coli NIH JC-2.; format: functional; method in brief: as §3
Klebsiella pneumoniae [10] = experiment: Inhibitory concentration of compound was tested against gram negative Klebsiella pneumoniae.; format: functional; method in brief: as §3
Klebsiella pneumoniae [11] = experiment: (§4) Inhibitory concentration of compound was tested against gram negative Klebsiella sp 363.; format: functional; method in brief: as §3
Proteus mirabilis [12] = experiment: Inhibitory concentration of compound was tested against gram negative Proteus mirabilis PR-4.; format: functional; method in brief: as §3
[13] = system: Beta-lactamase (Proteus vulgaris); experiment: Hydrolysis rate by the beta-lactamase from Proteus vulgaris 31 relative to cephaloridine.
[14] = target: Beta-lactamase (Enterobacter cloacae) (UniProt P05364); experiment: Hydrolysis rate by the beta-lactamase from Enterobacter cloacae 214 relative to cephaloridine (100); c= Hydrolysis was not detected; method in brief: as §1
[15] = target: Beta-lactamase (Escherichia coli K-12) (UniProt P00811); experiment: Hydrolysis rate by the beta-lactamase from Escherichia coli 6 relative to cephaloridine (100); c= Hydrolysis was not detected; method in brief: as §1
Klebsiella = experiment: as §4; format: functional; method in brief: as §3
Escherichia coli [16] = experiment: Inhibitory concentration of compound was tested against gram negative Escherichia coli H organism; format: functional; method in brief: as §3
Escherichia coli [17] = experiment: Inhibitory concentration of compound was tested against gram negative Escherichia coli NIH JC-2; format: functional; method in brief: as §3
Klebsiella pneumoniae [18] = experiment: Inhibitory concentration of compound was tested against gram negative Klebsiella pneumoniae
Proteus mirabilis [19] = experiment: Inhibitory concentration of compound was tested against gram negative Proteus mirabilis PR-4.
[20] = target: Beta-lactamase (Enterobacter cloacae) (UniProt P05364); experiment: Hydrolysis rate by the beta-lactamase from Enterobacter cloacae 214 relative to cephaloridine (100);c= Hydrolysis was not detected; method in brief: as §1
[21] = target: Beta-lactamase (Escherichia coli K-12) (UniProt P00811); experiment: Hydrolysis rate by the beta-lactamase from Escherichia coli 6 relative to cephaloridine (100);c= Hydrolysis was not detected; method in brief: as §1

Chain of Beta-lactamase (Escherichia coli K-12) (P00811 whole entry): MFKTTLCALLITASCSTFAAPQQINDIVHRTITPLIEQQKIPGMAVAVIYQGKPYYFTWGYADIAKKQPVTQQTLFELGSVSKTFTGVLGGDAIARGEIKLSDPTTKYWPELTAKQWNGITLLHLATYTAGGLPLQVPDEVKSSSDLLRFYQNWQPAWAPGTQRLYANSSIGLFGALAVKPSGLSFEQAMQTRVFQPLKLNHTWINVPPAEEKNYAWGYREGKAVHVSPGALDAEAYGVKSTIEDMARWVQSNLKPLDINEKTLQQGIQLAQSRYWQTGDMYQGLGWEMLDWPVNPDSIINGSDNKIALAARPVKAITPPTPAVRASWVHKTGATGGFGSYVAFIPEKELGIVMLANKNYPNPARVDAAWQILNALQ
Chain of Beta-lactamase TEM (Escherichia coli) (P62593 whole entry): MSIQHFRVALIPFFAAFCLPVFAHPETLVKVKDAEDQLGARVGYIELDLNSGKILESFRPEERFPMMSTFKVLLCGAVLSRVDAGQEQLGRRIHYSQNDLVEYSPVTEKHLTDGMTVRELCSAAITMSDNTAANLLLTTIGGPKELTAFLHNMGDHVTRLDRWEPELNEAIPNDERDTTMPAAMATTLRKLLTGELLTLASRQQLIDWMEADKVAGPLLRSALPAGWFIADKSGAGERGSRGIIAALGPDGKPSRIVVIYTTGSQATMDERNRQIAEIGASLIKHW
Chain of Beta-lactamase (Enterobacter cloacae) (UniProt P05364) (P05364 21-381 limits assumed): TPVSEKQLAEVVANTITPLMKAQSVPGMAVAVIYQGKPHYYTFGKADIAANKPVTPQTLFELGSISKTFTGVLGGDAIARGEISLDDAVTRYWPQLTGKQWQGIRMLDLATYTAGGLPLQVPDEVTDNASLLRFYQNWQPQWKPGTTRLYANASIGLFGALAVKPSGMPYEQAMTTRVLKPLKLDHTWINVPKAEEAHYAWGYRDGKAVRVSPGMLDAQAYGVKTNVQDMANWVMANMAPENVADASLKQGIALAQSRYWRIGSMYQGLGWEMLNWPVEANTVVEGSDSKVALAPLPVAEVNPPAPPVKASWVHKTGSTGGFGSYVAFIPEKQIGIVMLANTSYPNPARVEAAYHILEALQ

| SMILES | Relative hydrolysis rate [1] | Relative hydrolysis rate [2] | Relative hydrolysis rate [6] | MIC (Escherichia coli [7]) [µg/mL] | MIC (Escherichia coli [8]) [µg/mL] | MIC (Escherichia coli [9]) [µg/mL] | MIC (Klebsiella pneumoniae [10]) [µg/mL] | MIC (Klebsiella pneumoniae [11]) [µg/mL] | MIC (Proteus mirabilis [12]) [µg/mL] | Relative hydrolysis rate [13] | other results |
| --- | --- | --- | --- | --- | --- | --- | --- | --- | --- | --- | --- |
| CC1=C(C(=O)O)N2C(=O)C(NC(=O)C(N)c3ccccc3)C2OC1 (configuration not stated) | 260 | 12 |  |  |  |  |  |  |  |  | Relative hydrolysis rate [3]: 9.6; Relative hydrolysis rate [4]: 330; Relative hydrolysis rate [5]: 95 |
| Cc1nnc(SCC2=C(C(=O)O)N3C(=O)C(NC(=O)Cn4cnnn4)C3OC2)s1 (configuration not stated) | 150 | 620 | 380 | > 100 | 0.78 (≈ 1.78 µM) | 0.78 (≈ 1.78 µM) | 1.56 (≈ 3.56 µM) | > 100 | 1.56 (≈ 3.56 µM) | 1200 |  |
| Cn1nnnc1SCC1=C(C(=O)O)N2C(=O)C(NC(=O)C(O)c3ccccc3)C2SC1 (configuration not stated) | 14 | 55 | 130 | 25 (≈ 54.1 µM) | 0.2 (≈ 0.432 µM) | 0.39 (≈ 0.843 µM) | 0.39 (≈ 0.843 µM) | > 100 | 0.78 (≈ 1.69 µM) |  |  |
| Cn1nnnc1SCC1=C(C(=O)O)N2C(=O)C(NC(=O)/C(=N\O)c3ccc(NS(C)(=O)=O)cc3)C2SC1 (configuration not stated) | 2.2 | 34 | 35 | 50 (≈ 87.9 µM) | 0.78 (≈ 1.37 µM) | 0.78 (≈ 1.37 µM) | 1.56 (≈ 2.74 µM) | > 100 | 6.25 (≈ 11 µM) | 170 |  |
| Cn1nnnc1SCC1=C(C(=O)O)N2C(=O)C(NC(=O)C(O)c3ccccc3)C2OC1 (configuration not stated) | 39 | 370 | 360 | > 100 | 0.05 (≈ 0.112 µM) | 0.05 (≈ 0.112 µM) | 0.05 (≈ 0.112 µM) | 100 (≈ 224 µM) | 0.1 (≈ 0.224 µM) | 300 |  |
| Cn1nnnc1SCC1=C(C(=O)O)N2C(=O)C(NC(=O)Cc3ccc(O)cc3)C2OC1 (configuration not stated) | 1200 | 560 | 630 | > 100 | 0.39 (≈ 0.874 µM) | 0.78 (≈ 1.75 µM) | 0.78 (≈ 1.75 µM) | > 100 | 0.39 (≈ 0.874 µM) | 710 |  |
| Cn1nnnc1SCC1=C(C(=O)O)N2C(=O)C(NC(=O)C(C(=O)O)c3ccc(O)cc3)C2OC1 (configuration not stated) |  | 19 | 80 | 50 (≈ 102 µM) | 0.2 (≈ 0.408 µM) | 0.2 (≈ 0.408 µM) | 0.2 (≈ 0.408 µM) | 100 (≈ 204 µM) | 0.39 (≈ 0.795 µM) | 86 | Relative hydrolysis rate [14]: Hydrolysis not detected; Relative hydrolysis rate [15]: Hydrolysis not detected |
| CC1=C(C(=O)O)N2C(=O)C(NC(=O)CSC(F)(F)F)C2OC1 (configuration not stated) | 910 | 18 | 100 | 100 (≈ 294 µM) | 3.13 (≈ 9.2 µM) | 6.25 (≈ 18.4 µM) | 6.25 (≈ 18.4 µM) | > 100 | 25 (≈ 73.5 µM) | 500 |  |
| CCN1CCN(C(=O)NC(C(=O)NC2C(=O)N3C(C(=O)O)=C(CSc4nnnn4C)CSC23)c2ccc(OC(N)=O)cc2)C(=O)C1=O (configuration not stated) | 5.1 | 59 | 3.1 | 12.5 (≈ 18.2 µM) | ≤ 0.013 | 0.1 (≈ 0.145 µM) | 0.05 (≈ 0.0726 µM) | > 100 | 1.56 (≈ 2.27 µM) | 16 |  |
| CC1=C(C(=O)O)N2C(=O)[C@@H](NC(=O)[C@H](N)c3ccccc3)[C@H]2SC1 | 57 | 0.75 |  |  |  |  |  |  |  |  |  |
| Cn1nnnc1SCC1=C(C(=O)O)N2C(=O)C(NC(=O)Cc3csc(N)n3)C2SC1 (configuration not stated) | 120 | 17 | 4.1 | 1.56 (≈ 3.33 µM) | 0.05 (≈ 0.107 µM) | 0.1 (≈ 0.213 µM) | 0.1 (≈ 0.213 µM) | 6.25 (≈ 13.3 µM) | 0.1 (≈ 0.213 µM) | 250 |  |
| CCN1CCN(C(=O)NC(C(=O)NC2C(=O)N3C(C(=O)O)=C(CSc4nnnn4C)COC23)c2ccc(OC(N)=O)cc2)C(=O)C1=O (configuration not stated) | 10 | 110 | 0.69 | 12.5 (≈ 18.6 µM) | ≤ 0.013 | ≤ 0.013 | ≤ 0.013 | 12.5 (≈ 18.6 µM) | 0.2 (≈ 0.297 µM) | 34 |  |
| Cn1nnnc1SCC1=C(C(=O)O)N2C(=O)C(NC(=O)Cc3csc(N)n3)C2OC1 (configuration not stated) | 360 | 350 | 240 | > 100 | 0.1 (≈ 0.221 µM) | 0.2 (≈ 0.442 µM) | 0.2 (≈ 0.442 µM) | > 100 | 0.2 (≈ 0.442 µM) | 770 |  |
| Cc1nnc(SCC2=C(C(=O)O)N3C(=O)C(NC(=O)Cn4cnnn4)C3SC2)s1 (configuration not stated) |  |  |  | 25 (≈ 55 µM) | 1.56 (≈ 3.43 µM) | 1.56 (≈ 3.43 µM) |  |  |  |  | MIC (Klebsiella): > 100 µg/mL |
| Cn1nnnc1SCC1=C(C(=O)O)N2C(=O)C(NC(=O)Cc3ccc(O)cc3)C2SC1 (configuration not stated) | 360 | 39 | 120 | 25 (≈ 54.1 µM) | 0.78 (≈ 1.69 µM) | 3.13 (≈ 6.77 µM) | 1.56 (≈ 3.37 µM) | 100 (≈ 216 µM) | 1.56 (≈ 3.37 µM) | 410 |  |
| CC1=C(C(=O)O)N2C(=O)C(NC(=O)CSC(F)(F)F)C2SC1 (configuration not stated) | 750 | 1.5 |  | > 100 |  |  |  |  |  | 160 | MIC (Escherichia coli [16]): 25 µg/mL (≈ 70.2 µM); MIC (Escherichia coli [17]): 50 µg/mL (≈ 140 µM); MIC (Klebsiella): > 100 µg/mL; MIC (Klebsiella pneumoniae [18]): 50 µg/mL (≈ 140 µM); Relative hydrolysis rate [3]: 6.2; MIC (Proteus mirabilis [19]): 50 µg/mL (≈ 140 µM) |
| Cn1nnnc1SCC1=C(C(=O)O)N2C(=O)C(NC(=O)C(C(=O)O)c3ccc(O)cc3)C2SC1 (configuration not stated) |  | 0.96 | 6.3 | 50 (≈ 98.7 µM) | 3.13 (≈ 6.18 µM) | 3.13 (≈ 6.18 µM) | 3.13 (≈ 6.18 µM) | 50 (≈ 98.7 µM) | 3.13 (≈ 6.18 µM) | 20 | Relative hydrolysis rate [20]: Hydrolysis not detected; Relative hydrolysis rate [21]: Hydrolysis not detected |
| Cn1nnnc1SCC1=C(C(=O)O)N2C(=O)C(NC(=O)/C(=N\O)c3ccc(NS(C)(=O)=O)cc3)C2OC1 (configuration not stated) | 5.5 | 290 | 350 | > 100 | 0.78 (≈ 1.41 µM) | 0.78 (≈ 1.41 µM) | 0.78 (≈ 1.41 µM) | > 100 | 1.56 (≈ 2.82 µM) | 330 |  |
